These results are taken from ChEMBL document CHEMBL1212767, “In vitro and in vivo activities of 1-hydroxy-2-alkyl-4(1H)quinolone derivatives against Toxoplasma gondii” (Antimicrob Agents Chemother, 2010).

Assay [1] concerns Toxoplasma gondii. Kind of assay: Antimicrobial activity against Toxoplasma gondii type 1 RH strain infected in human foreskin fibroblasts monolayer assessed as inhibition of parasite replication after 24 hrs by phase-contrast microscopy. It is filed as functional, organism-based.
Assay [2] has as its system Toxoplasma gondii. Kind of assay: Antimicrobial activity against GFP-expressing Toxoplasma gondii type 1 RH strain ip infected in NMRI mouse assessed as decrease in parasite DNA level in liver at 32 mg/kg, ip administered 3 days postinfection for 5 days by quantitative PCR analysis. The assay is classed as functional, organism-based. The arrangement: dose 32 mg/kg. In short, it runs like this:
(§1)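 Same i.p.-infected NMRI model and dosing regimen; liver and lung collected on day 8. Parasite DNA was quantified by qPCR targeting the T. gondii cryptic gene, using 250 ng total DNA, 2 mM MgCl2, 1 μM each primer and 0.2 μM each hybridization probe. Cycling: 50 cycles of 95°C, 52°C and 72°C. Standard curve of 250 to 2.5 pg parasite DNA run each time; crossing points by second-derivative method.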

The subject of assay [3] is Toxoplasma gondii. The assay is described as follows: Antimicrobial activity against GFP-expressing Toxoplasma gondii type 1 RH strain ip infected in NMRI mouse assessed as decrease in infected peritoneal cells in peritoneal cavity lavage at 32 mg/kg, ip administered 3 days postinfection for 5 days. The assay is classed as functional, organism-based. More on the design: dose 32 mg/kg. In short, it runs like this: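 Female NMRI mice infected i.p. with GFP-expressing RH tachyzoites. From day 3 post-infection, drug was given i.p. at 32 mg/kg/day for 5 days. Vehicle was ethanol-DMSO (1:1), sonicated at 70°C, then diluted with an equal volume of PBS. Vehicle-treated mice served as controls. On day 8, peritoneal lavage cells were fixed in 3.7% formaldehyde, and the percentage of GFP-infected cells was measured by flow cytometry. Data pooled from three experiments.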

Assay [4] deals with Toxoplasma gondii. Kind of assay: Antimicrobial activity against Toxoplasma gondii type 2 ME49 strain orally infected in ip dosed IRF-8 deficient mouse brain assessed as decrease in inflammatory foci administered for 5 days after 3 days post 28 day 400 mg/dl sulfadiazine dosing […]. It is filed as functional, organism-based. In short, it runs like this:
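Same ME49 chronic model: sulfadiazine 400 mg/dl for 28 days, then daily drug for 5 days starting 3 days after withdrawal, four mice per group, repeated three times. Brain inflammatory foci were graded as mean inflammatory scores using a previously described scoring method.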

In assay [5] the test system is Toxoplasma gondii. Kind of assay: Antimicrobial activity against GFP-expressing Toxoplasma gondii type 1 RH strain ip infected in NMRI mouse assessed as decrease in parasite DNA level in lungs at 32 mg/kg, ip administered 3 days postinfection for 5 days by quantitative PCR analysis. The assay is classed as functional, organism-based. More on the design: dose 32 mg/kg. In short, it runs like this:
as §1

Assay [6] relates to Toxoplasma gondii. The assay is described as follows: Antimicrobial activity against Toxoplasma gondii type 2 ME49 strain orally infected in ip dosed IRF-8 deficient mouse brain assessed as decrease in Toxoplasma DNA level measured per 250 ng total DNA administered for 5 days after 3 days post 28 day 400 mg/dl sulfadiazine dosing by quantitative PCR analysis (Rbv = 134 +/- 226.1 pg DNA). The assay is classed as functional. In short, it runs like this:
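Chronic model: mice infected with ME49; sulfadiazine 400 mg/dl given from day 2 for 28 days to allow cyst formation. Three days after withdrawal, mice received drug daily for 5 days, in groups of four, repeated three times. On day 39, brain parasite load was measured by qPCR as pg T. gondii DNA per 250 ng total DNA.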

The subject of assay [7] is Toxoplasma gondii. The assay is described as follows: Antimicrobial activity against Toxoplasma gondii type 1 RH strain infected in human foreskin fibroblasts monolayer assessed as inhibition of parasite replication at 1 uM after 24 hrs by phase-contrast microscopy. The assay is classed as functional. The gist of the method:
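Confluent human foreskin fibroblast monolayers infected with RH tachyzoites, then exposed to compound (top concentration 1 μM) or DMSO control for 24 h. Read-out was the average number of parasites per vacuole-type count, relative to control.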

Activity calls are given as the source filed them. The rule behind the calls is not given here.

By IC50 is commonly meant the midpoint of a concentration-inhibition curve. Take `CCCCCCCCCCCCc1cc(=O)c2ccccc2n1O`: in assay [1], the IC50 came to 4.2 nM. Moreover, the result in assay [2] and in assay [3] was Active.

Take `CCCCCCCCCCCCc1c(C)c(=O)c2ccccc2n1O` [COMPOUND A]: in assay [1], the IC50 is 0.4 nM. In addition, the result in assay [2], in assay [4] and in assay [3] was Active.

Regarding `CCCCCCCCCCCCc1c(C)n(O)c2ccccc2c1=O`, in assay [1], the IC50 was found to be 0.8 nM. For the same molecule, the result in assay [2], in assay [4], in assay [5] and in assay [3] was Active. Also, the Activity in assay [6] is reported as 6.7 pg.

Regarding `O=C1C(O)=C([C@H]2CC[C@H](c3ccc(Cl)cc3)CC2)C(=O)c2ccccc21` [ATOVAQUONE], the result in assay [2], in assay [4] and in assay [5] was Active. For the same molecule, in assay [6], the Activity was determined as 0.8 pg.

Broadly, the inhibition is the percentage by which the read-out fell short of the control. Turning to `CCCCCCCCCCCCc1c(C)n(O)c2ccc(OCCN(C)C)cc2c1=O`, the inhibition at 1 µM in assay [7] is 38%.

For `CCCCCCCCCCCCc1cc(=O)c2cc(OCCN(C)C)ccc2n1O`, the inhibition result in assay [1] was “inactive”.
